Test results as given in ChEMBL document CHEMBL1129932, “Novel naphthalene derivatives as inhibitors of human immunoglobulin E antibody production” (J Med Chem, 1997).
pIC50: −log10 of the molar value.

Columns and labels:
[1] = Inhibitory activity against IgE antibody production in PMBC cells; type: functional, cell-based; conditions: Homo sapiens
Summary of the method: (§1)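 Human PBMC from healthy donors (final 2×10^6 cells/mL) were cultured in triplicate in RPMI 1640 with 10% FCS, 2 mM glutamine and penicillin/streptomycin. On day 0 they received IL-4 0.1 μg/mL, IL-10 0.2 μg/mL and α-CD40 2 μg/mL, with or without compound. After 14 days, IgE in the medium was measured by ELISA. Suppression (%) = (without − with compound)/without × 100, and IC50 was given for active compounds.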

[2] = In vitro inhibition of IgG antibody production in human PBMC cultured with alpha-CD40, IL-4 and IL-10 at 3 uM concentration […]; type: functional
[3] = In vitro inhibition of IgE antibody production in human PBMC cultured with alpha-CD40, IL-4 and IL-10 at 3 uM concentration; type: functional; summary of the method: as §1
[4] = Tested for human PBMC cell viability, cultured with alpha-CD40, IL-4 and IL-10 at 3 uM (a negative number means enhancement of cell viability); type: functional
Summary of the method: (§2)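 Viability was read in the same 14-day PBMC cultures (2×10^6 cells/mL, triplicate) with IL-4 0.1 μg/mL, IL-10 0.2 μg/mL and α-CD40 2 μg/mL. After the medium was removed, alamar blue was added for 2 h and fluorescence was read (excitation 530 nm, emission 590 nm). Suppression (%) = (without − with compound)/without × 100.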

[5] = Inhibitory activity against IgG antibody production in PBMC; type: functional; conditions: Homo sapiens
Summary of the method: (§3)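 Human PBMC from healthy donors (final 2×10^6 cells/mL, triplicate) were cultured in RPMI 1640 with 10% FCS, glutamine and antibiotics. IL-4 (0.1 μg/mL), IL-10 (0.2 μg/mL) and α-CD40 (2 μg/mL) were added on day 0, with or without compound. After 14 days, IgG in the medium was measured by ELISA. Suppression (%) = (level without − level with compound)/level without × 100.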

[6] = In vitro inhibition of IgE antibody production in human PBMC cultured with alpha-CD40, IL-4 and IL-10 at 3 uM concentration (negative means enhancement of antibody biosynthesis); type: functional; summary of the method: as §1
Homo sapiens = species: Homo sapiens; assay: Compound was tested for inhibition of PGE-2 production by human lung fibroblast WI-38 stimulated with interleukin-1-alpha (IL-1alpha) and [Ca2+] ionophore A-23187; type: functional
Summary of the method: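 WI-38 human lung fibroblasts (2×10^5 cells/mL) were grown to confluence over 4 days, then serum-starved overnight in medium with 0.5% BSA. Medium was replaced with 0.5% BSA medium containing IL-1α 10 ng/mL, with or without compound, and incubated overnight at 37 °C. Released PGE2 was measured by ELISA kit.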

[7] = Compound was tested for inhibition of IgE production on human PBMC culture after treating with IL-4, alpha-CD40, IL-10; type: functional; summary of the method: as §1
RBL-1 [8] = assay: Compound was tested for inhibition of LTB4 production by rat basophilic leukemia cells(RBL-1) stimulated with A-23187; type: functional, cell-based
Summary of the method: (§4)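 RBL-1 cells were maintained in DMEM with 10% FCS. Cells were preincubated with or without compound for 10 min at 37 °C, then stimulated with A23187 at a final 2 μM for 5 min. The reaction was stopped, and LTB4 in the centrifuged supernatant was measured by ELISA kit.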

[9] = In vitro inhibition of IgE antibody production in human PBMC cultured with alpha-CD40, IL-4 and IL-10 at 3 uM concentration […]; type: functional
[10] = Compound was tested for inhibition of IgE production on human PBMC culture after treating with IL-4, HC; type: functional
Summary of the method: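 PBMC at a final 2×10^6 cells/mL were cultured in triplicate in RPMI 1640 with 10% FCS, 2 mM glutamine and penicillin/streptomycin. IL-4 (0.1 μg/mL) and HC (1 μM) were added on day 0, with or without compound. After 14 days, IgE in the medium was measured by ELISA. Suppression (%) = (level without compound − level with compound)/level without compound × 100.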

[11] = In vitro inhibition of IgG antibody production in human PBMC cultured with alpha-CD40, IL-4 and IL-10 at 3 uM concentration; type: functional; summary of the method: as §3
[12] = Tested for human PBMC cell viability, cultured with alpha-CD40, IL-4 and IL-10 at 3 uM; type: functional; summary of the method: as §2
RBL-1 [13] = assay: Compound was tested for inhibition of LTB4 production by rat basophilic leukemia cells (RBL-1) stimulated with A-23187; type: functional, cell-based; summary of the method: as §4
[14] = Inhibitory activity against IgE antibody production in PBMC; type: functional; conditions: Homo sapiens; summary of the method: as §1
B-cell line = assay: Compound was tested for inhibition of IgE production on mouse B cells after treating with IL-4, LPS; type: functional, cell-based
Summary of the method: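 B cells came from DBA/2 splenocytes depleted with anti-mouse T cell serum plus rabbit complement, then fractionated by gradient centrifugation. They were cultured in RPMI 1640 with 10% FCS and LPS at a final 2 μg/mL. After 1 day, mouse IL-4 was added at a final 50 ng/mL. Culture continued for 6 days, and IgE in the media was measured by ELISA.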

SMILES	Suppression [2]	Suppression [3]	Cell viability [4]	Suppression [11]	further results
O=C(Nc1ccccc1C(=O)O)c1ccc(Oc2ccccc2)cc1	-1.8%	46%	-1.4		pIC50 [1]: 5.48; pIC50 [5]: < 5.00
CC(C)(C(=O)Nc1ccccc1C(=O)O)c1ccc(Oc2ccc3ccccc3c2)cc1	-5.4%		-11.3		Suppression [6]: -30.4%
O=C(Nc1ccccc1C(=O)O)c1ccc(Oc2ccc3ccccc3c2)cc1	-16.9%	64.8%	-7.4		pIC50 (Homo sapiens): 5.00; pIC50 [7]: 5.89; pIC50 (RBL-1 [8]): 6.40; pIC50 [5]: 4.42
O=C(Nc1ccccc1-c1nn[nH]n1)c1ccc(Oc2ccc3ccccc3c2)cc1	-18.7%		-13.6		Suppression [9]: -74.5%
O=C(Cc1ccc(Oc2ccc3ccccc3c2)cc1)Nc1ccccc1C(=O)O		86.6%		31.2%	pIC50 (Homo sapiens): 5.00; pIC50 [10]: 5.72; pIC50 [7]: 6.22; Cell viability [12]: 11.4; pIC50 (RBL-1 [13]): 6.15; pIC50 [5]: 5.37
O=C(Nc1ccccc1C(=O)O)c1ccc(COc2ccc3ccccc3c2)cc1	-16.1%				pIC50 (Homo sapiens): > 6.00; pIC50 [7]: < 5.52; Suppression [6]: -6.1%
O=C(Nc1ccccc1C(=O)O)c1cccc(Oc2ccc3ccccc3c2)c1	-16%		-23.6		Suppression [9]: -26.2%
O=C(O)c1cccc(NC(=O)c2ccc(Oc3ccc4ccccc4c3)cc2)c1			-14.5	2.5%	Suppression [9]: -29.6%
O=C(CCc1ccc(Oc2ccc3ccccc3c2)cc1)Nc1ccccc1C(=O)O	-41.2%	8.5%	-2.9		
Nc1ccccc1NC(=O)c1ccc(Oc2ccc3ccccc3c2)cc1		31.6%		3.3%	Cell viability [12]: -9.3
NC(=O)c1ccccc1NC(=O)c1ccc(Oc2ccc3ccccc3c2)cc1		8.6%		10.8%	Cell viability [12]: 7.3
O=C(O)c1ccccc1C(=O)Nc1ccc(Oc2ccc3ccccc3c2)cc1	-23.1%				Suppression [9]: -11.8%; Cell viability [12]: 1.5
O=C(Nc1ccccc1C(=O)O)c1ccc(Cc2ccc3ccccc3c2)cc1	-21.1%	9.5%	-1.1		
O=C(O)c1ccc(Oc2ccc3ccccc3c2)cc1	-4.8%				Suppression [9]: -4.6%
O=C(Nc1ccccc1C(=O)O)c1ccc(Sc2ccc3ccccc3c2)cc1	-2.8%	25.8%			
O=C(Nc1ccccc1C(=O)O)c1ccc(C(=O)c2ccc3ccccc3c2)cc1		10.3%		5.4%	
O=C(CCCC1CC1/C=C/c1ccc2ccccc2c1)Nc1ccccc1C(=O)O (centres undefined)	-0.5%	63%	-2.6%		pIC50 [14]: 5.73; pIC50 [5]: < 5.00
CN(C(=O)c1ccc(Oc2ccc3ccccc3c2)cc1)c1ccccc1C(=O)O			-5.1	10.1%	Suppression [9]: -27.7%
O=C(Nc1ccccc1C(=O)O)c1ccc(Oc2ccc3ccccc3c2)c([N+](=O)[O-])c1		93%		36.9%	Cell viability [12]: 19.1
CC(C(=O)Nc1ccccc1C(=O)O)c1ccc(Oc2ccc3ccccc3c2)cc1 (centres undefined)	-15.9%	8.7%	-2.1		
O=C(Nc1ccccc1C(=O)O)c1ccc(Oc2ccc3cc(O)ccc3c2)cc1	-8.7%	76.6%			pIC50 [14]: 5.92; Cell viability [12]: 5.2; pIC50 [5]: < 5.00
O=C(Nc1ccccc1C(=O)O)c1ccc(Oc2cccc3ccccc23)cc1		96.9%	-6.5	64.7%	pIC50 [14]: 5.80; pIC50 [5]: 5.63
O=C(O)c1ccccc1NCc1ccc(Oc2ccc3ccccc3c2)cc1	-4.5%	21.9%	-1.7		
O=C(Cc1ccc(Oc2ccc3cc(OCc4ccccc4)ccc3c2)cc1)Nc1ccccc1C(=O)O		95.1%		91.7%	pIC50 (B-cell line): 7.92; pIC50 [7]: 8.08; Cell viability [12]: 58.2; pIC50 (RBL-1 [13]): 5.92; pIC50 [5]: 7.38
O=C(O)c1ccc(NC(=O)c2ccc(Oc3ccc4ccccc4c3)cc2)cc1			-16.1	24.4%	Suppression [9]: 6.4%
